# How the values were obtained:
# Assay type in all cases: functional
# Conditions in all cases: read-out: GI
# LOX IMVI = assay: Growth inhibition of human LOX IMVI cells at 10 uM incubated for 48 hrs by sulforhodamine B assay relative to control
# Method in brief: (§1)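 NCI-60 single-dose screen. Cells were grown in RPMI 1640 with 5% FBS and 2 mM L-glutamine and plated 24 h before drug addition. Compound was added at one concentration in DMSO-derived medium and incubated for 48 h at 37 °C in 5% CO2. Read-out was SRB protein stain at 515 nm. Result is percent growth versus the no-drug control and the time-zero cell count; values below 0 indicate lethality.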
# IGROV-1 = assay: Growth inhibition of human IGROV-1 cells at 10 uM incubated for 48 hrs by sulforhodamine B assay relative to control; method in brief: as §1
# EKVX = assay: Growth inhibition of human EKVX cells at 10 uM incubated for 48 hrs by sulforhodamine B assay relative to control; method in brief: as §1
# A498 = assay: Growth inhibition of human A498 cells at 10 uM incubated for 48 hrs by sulforhodamine B assay relative to control
# Method in brief: (§2)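 NCI one-dose screen across a 59-line panel. Cells were grown in RPMI 1640 with 5% FBS and 2 mM L-glutamine, plated and pre-incubated 24 h, then exposed to drug for 48 h at 37 °C, 5% CO2. Adherent cells were fixed with cold TCA (10% final), stained with 0.4% SRB in 1% acetic acid and read at 515 nm. Result is percent growth relative to no-drug control and time-zero cell count.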
# HOP-62 = assay: Growth inhibition of human HOP-62 cells at 10 uM incubated for 48 hrs by sulforhodamine B assay relative to control; method in brief: as §1
# SF-539 = assay: Growth inhibition of human SF-539 cells at 10 uM incubated for 48 hrs by sulforhodamine B assay relative to control
# Method in brief: (§3)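 NCI one-dose screen. Cells grown in RPMI 1640 with 5% FBS and 2 mM L-glutamine, plated and incubated 24 h at 37 °C, 5% CO2. DMSO-dissolved drug added, then 48 h further incubation. Adherent cells fixed with cold TCA, suspension cells fixed after settling. Stained with 0.4% SRB, absorbance read at 515 nm. Reported as percent growth relative to no-drug control and time-zero cell number.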
# SK-MEL-28 = assay: Growth inhibition of human SK-MEL-28 cells at 10 uM incubated for 48 hrs by sulforhodamine B assay relative to control; method in brief: as §3
# K562 = assay: Growth inhibition of human K562 cells at 10 uM incubated for 48 hrs by sulforhodamine B assay relative to control; method in brief: as §1
# SK-MEL-5 = assay: Growth inhibition of human SK-MEL-5 cells at 10 uM incubated for 48 hrs by sulforhodamine B assay relative to control; method in brief: as §3
# PC-3 = assay: Growth inhibition of human PC-3 cells at 10 uM incubated for 48 hrs by sulforhodamine B assay relative to control; method in brief: as §3
# BT-549 = assay: Growth inhibition of human BT-549 cells at 10 uM incubated for 48 hrs by sulforhodamine B assay relative to control; method in brief: as §1
# NCI-H522 = assay: Growth inhibition of human NCI-H522 cells at 10 uM incubated for 48 hrs by sulforhodamine B assay relative to control; method in brief: as §3
# RXF 393 = assay: Growth inhibition of human RXF 393 cells at 10 uM incubated for 48 hrs by sulforhodamine B assay relative to control; method in brief: as §3
# T47D = assay: Growth inhibition of human T47D cells at 10 uM incubated for 48 hrs by sulforhodamine B assay relative to control; method in brief: as §2
# MDA-MB-468 = assay: Growth inhibition of human MDA-MB-468 cells at 10 uM incubated for 48 hrs by sulforhodamine B assay relative to control; method in brief: as §1
# Malme-3M = assay: Growth inhibition of human Malme-3M cells at 10 uM incubated for 48 hrs by sulforhodamine B assay relative to control; method in brief: as §3
# NCI-H226 = assay: Growth inhibition of human NCI-H226 cells at 10 uM incubated for 48 hrs by sulforhodamine B assay relative to control; method in brief: as §3
# MOLT-4 = assay: Growth inhibition of human MOLT-4 cells at 10 uM incubated for 48 hrs by sulforhodamine B assay relative to control; method in brief: as §3
# SW-620 = assay: Growth inhibition of human SW-620 cells at 10 uM incubated for 48 hrs by sulforhodamine B assay relative to control; method in brief: as §2
# NCI/ADR-RES = assay: Growth inhibition of human NCI/ADR-RES cells at 10 uM incubated for 48 hrs by sulforhodamine B assay relative to control; method in brief: as §3
# NCI-H460 = assay: Growth inhibition of human NCI-H460 cells at 10 uM incubated for 48 hrs by sulforhodamine B assay relative to control; method in brief: as §3
# OVCAR-4 = assay: Growth inhibition of human OVCAR-4 cells at 10 uM incubated for 48 hrs by sulforhodamine B assay relative to control; method in brief: as §3
# OVCAR-3 = assay: Growth inhibition of human OVCAR-3 cells at 10 uM incubated for 48 hrs by sulforhodamine B assay relative to control; method in brief: as §3
# UACC-257 = assay: Growth inhibition of human UACC-257 cells at 10 uM incubated for 48 hrs by sulforhodamine B assay relative to control; method in brief: as §2
# NCI-H23 = assay: Growth inhibition of human NCI-H23 cells at 10 uM incubated for 48 hrs by sulforhodamine B assay relative to control; method in brief: as §3
# COLO 205 = assay: Growth inhibition of human COLO 205 cells at 10 uM incubated for 48 hrs by sulforhodamine B assay relative to control; method in brief: as §1
# Hs-578T = assay: Growth inhibition of human HS-578T cells at 10 uM incubated for 48 hrs by sulforhodamine B assay relative to control; method in brief: as §1
# HOP-92 = assay: Growth inhibition of human HOP-92 cells at 10 uM incubated for 48 hrs by sulforhodamine B assay relative to control; method in brief: as §1
# SNB-19 = assay: Growth inhibition of human SNB-19 cells at 10 uM incubated for 48 hrs by sulforhodamine B assay relative to control; method in brief: as §3
# OVCAR-8 = assay: Growth inhibition of human OVCAR-8 cells at 10 uM incubated for 48 hrs by sulforhodamine B assay relative to control; method in brief: as §3
# SK-MEL-2 = assay: Growth inhibition of human SK-MEL-2 cells at 10 uM incubated for 48 hrs by sulforhodamine B assay relative to control; method in brief: as §3
# SR = assay: Growth inhibition of human SR cells at 10 uM incubated for 48 hrs by sulforhodamine B assay relative to control; method in brief: as §3
# TK-10 = assay: Growth inhibition of human TK-10 cells at 10 uM incubated for 48 hrs by sulforhodamine B assay relative to control; method in brief: as §2
# UACC-62 = assay: Growth inhibition of human UACC-62 cells at 10 uM incubated for 48 hrs by sulforhodamine B assay relative to control; method in brief: as §2
# SN12C = assay: Growth inhibition of human SN12C cells at 10 uM incubated for 48 hrs by sulforhodamine B assay relative to control; method in brief: as §3
# NCI-H322M = assay: Growth inhibition of human NCI-H322M cells at 10 uM incubated for 48 hrs by sulforhodamine B assay relative to control; method in brief: as §3
# KM12 = assay: Growth inhibition of human KM12 cells at 10 uM incubated for 48 hrs by sulforhodamine B assay relative to control; method in brief: as §1
Compound,inhibition of growth at 10 µM (LOX IMVI) [%],inhibition of growth at 10 µM (IGROV-1) [%],inhibition of growth at 10 µM (EKVX) [%],inhibition of growth at 10 µM (A498) [%],inhibition of growth at 10 µM (HOP-62) [%],inhibition of growth at 10 µM (SF-539) [%],inhibition of growth at 10 µM (SK-MEL-28) [%],inhibition of growth at 10 µM (K562) [%],inhibition of growth at 10 µM (SK-MEL-5) [%],inhibition of growth at 10 µM (PC-3) [%],inhibition of growth at 10 µM (BT-549) [%],inhibition of growth at 10 µM (NCI-H522) [%],inhibition of growth at 10 µM (RXF 393) [%],inhibition of growth at 10 µM (T47D) [%],inhibition of growth at 10 µM (MDA-MB-468) [%],inhibition of growth at 10 µM (Malme-3M) [%],inhibition of growth at 10 µM (NCI-H226) [%],inhibition of growth at 10 µM (MOLT-4) [%],inhibition of growth at 10 µM (SW-620) [%],inhibition of growth at 10 µM (NCI/ADR-RES) [%],other results
COc1cc2nc(-c3ccc(Cl)cc3)cc(OCCCN3CCOCC3)c2cc1OC,62,62,62,62,62,62,62,62,62,62,62,62,62,62,62,62,62,62,62,62,inhibition of growth at 10 µM (NCI-H460): 62%; inhibition of growth at 10 µM (OVCAR-4): 62%; inhibition of growth at 10 µM (OVCAR-3): 62%; inhibition of growth at 10 µM (UACC-257): 62%; inhibition of growth at 10 µM (NCI-H23): 62%; inhibition of growth at 10 µM (COLO 205): 62%; inhibition of growth at 10 µM (Hs-578T): 62%; inhibition of growth at 10 µM (HOP-92): 62%; inhibition of growth at 10 µM (SNB-19): 62%; inhibition of growth at 10 µM (OVCAR-8): 62%; inhibition of growth at 10 µM (SK-MEL-2): 62%; inhibition of growth at 10 µM (SR): 62%; inhibition of growth at 10 µM (TK-10): 62%; inhibition of growth at 10 µM (UACC-62): 62%; inhibition of growth at 10 µM (SN12C): 62%; inhibition of growth at 10 µM (NCI-H322M): 62%; inhibition of growth at 10 µM (KM12): 62%
COc1cc2nc(-c3ccc(Cl)cc3)cc(OCCCN3CCCCC3)c2cc1OC,62,62,62,62,62,62,62,62,62,62,62,62,62,62,62,62,62,62,62,62,inhibition of growth at 10 µM (NCI-H460): 62%; inhibition of growth at 10 µM (OVCAR-4): 62%; inhibition of growth at 10 µM (OVCAR-3): 62%; inhibition of growth at 10 µM (UACC-257): 62%; inhibition of growth at 10 µM (NCI-H23): 62%; inhibition of growth at 10 µM (COLO 205): 62%; inhibition of growth at 10 µM (Hs-578T): 62%; inhibition of growth at 10 µM (HOP-92): 62%; inhibition of growth at 10 µM (SNB-19): 62%; inhibition of growth at 10 µM (OVCAR-8): 62%; inhibition of growth at 10 µM (SK-MEL-2): 62%; inhibition of growth at 10 µM (SR): 62%; inhibition of growth at 10 µM (TK-10): 62%; inhibition of growth at 10 µM (UACC-62): 62%; inhibition of growth at 10 µM (SN12C): 62%; inhibition of growth at 10 µM (NCI-H322M): 62%; inhibition of growth at 10 µM (KM12): 62%
COc1cc2nc(-c3ccc(C(F)(F)F)cc3)cc(OCCN3CCC(O)CC3)c2cc1OC,13,13,13,13,13,13,13,13,13,13,13,13,13,13,13,13,13,13,13,13,inhibition of growth at 10 µM (NCI-H460): 13%; inhibition of growth at 10 µM (OVCAR-4): 13%; inhibition of growth at 10 µM (OVCAR-3): 13%; inhibition of growth at 10 µM (UACC-257): 13%; inhibition of growth at 10 µM (NCI-H23): 13%; inhibition of growth at 10 µM (COLO 205): 13%; inhibition of growth at 10 µM (Hs-578T): 13%; inhibition of growth at 10 µM (HOP-92): 13%; inhibition of growth at 10 µM (SNB-19): 13%; inhibition of growth at 10 µM (OVCAR-8): 13%; inhibition of growth at 10 µM (SK-MEL-2): 13%; inhibition of growth at 10 µM (SR): 13%; inhibition of growth at 10 µM (TK-10): 13%; inhibition of growth at 10 µM (UACC-62): 13%; inhibition of growth at 10 µM (SN12C): 13%; inhibition of growth at 10 µM (NCI-H322M): 13%; inhibition of growth at 10 µM (KM12): 13%

# From ChEMBL document CHEMBL4732237, “Discovery of 4-alkoxy-2-aryl-6,7-dimethoxyquinolines as a new class of topoisomerase I inhibitors endowed with potent in vitro anticancer activity” (2021)
